{
  "source": "ChEMBL document CHEMBL3244382",
  "about": "“Structural requirements for antileukemic activity among the naturally occurring and semisynthetic maytansinoids” (J Med Chem, 1978)",
  "key": {"[1]": {"test_system": "Mus musculus", "experiment": "Toxicity in PS mouse allografted with mouse P388 cells assessed as change in body weight at 50 ug/kg relative to control", "assay_type": "organism-based", "settings": "in vivo, 0.05 mg/kg", "outline": "(§1)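 P388 (PS) leukemia in mice, 6 mice per dose group. Weight change is the difference in grams between treated and control animals. Survivors are recorded on toxicity day, normally 4 days after the first injection.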"}, "[2]": {"test_system": "Mus musculus", "experiment": "Toxicity in PS mouse allografted with mouse P388 cells assessed as survival at 200 ug/kg after 4 days", "assay_type": "organism-based", "settings": "in vivo, 0.2 mg/kg, 96 h", "outline": "(§2)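 PS (P388) leukemic mice, six started per dose group. Toxicity scored as survivors on the toxicity day over the number of mice started. The toxicity day is normally 4 days after the first injection.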"}, "[3]": {"test_system": "Mus musculus", "experiment": "Toxicity in PS mouse allografted with mouse P388 cells assessed as survival at 1.8 ug/kg after 4 days", "assay_type": "organism-based", "settings": "in vivo, 0.0018 mg/kg, 96 h", "outline": "as §2"}, "[4]": {"test_system": "P388", "experiment": "Antitumor activity against mouse P388 cells allografted in PS mouse assessed as median survival time at 6.2 ug/kg relative to control", "assay_type": "functional", "outline": "(§3)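 P388 leukemia (PS) in mice, six mice started per dose group. Read-out is T/C: median survival time of the treated group divided by that of the untreated control group, expressed as a percent. The NIH protocol counts a compound as active when T/C > 125%.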"}, "[5]": {"test_system": "P388", "experiment": "Antitumor activity against mouse P388 cells allografted in PS mouse assessed as median survival time at 3.1 ug/kg relative to control", "assay_type": "functional", "outline": "as §3"}, "[6]": {"test_system": "Mus musculus", "experiment": "Toxicity in PS mouse allografted with mouse P388 cells assessed as survival at 6.2 ug/kg after 4 days", "assay_type": "organism-based", "settings": "in vivo, 0.0062 mg/kg, 96 h", "outline": "as §2"}, "[7]": {"test_system": "Mus musculus", "experiment": "Toxicity in PS mouse allografted with mouse P388 cells assessed as change in body weight at 200 ug/kg relative to control", "assay_type": "organism-based", "settings": "in vivo, 0.2 mg/kg", "outline": "as §1"}, "[8]": {"test_system": "Mus musculus", "experiment": "Toxicity in PS mouse allografted with mouse P388 cells assessed as change in body weight at 25 ug/kg relative to control", "assay_type": "organism-based", "settings": "in vivo, 0.025 mg/kg", "outline": "as §1"}, "[9]": {"test_system": "KB", "experiment": "Cytotoxicity against human KB cells", "assay_type": "functional", "settings": "read-out: ED50 (the source's name)"}, "[10]": {"test_system": "P388", "experiment": "Antitumor activity against mouse P388 cells allografted in PS mouse assessed as median survival time at 0.9 ug/kg relative to control", "assay_type": "functional", "outline": "as §3"}, "[11]": {"test_system": "P388", "experiment": "Antitumor activity against mouse P388 cells allografted in PS mouse assessed as median survival time at 25 ug/kg relative to control", "assay_type": "functional", "outline": "as §3"}, "[12]": {"test_system": "Paracentrotus lividus", "experiment": "Antimitotic activity against sea urchin eggs assessed as drug level causing inhibition of mitosis", "assay_type": "functional", "settings": "Egg"}, "[13]": {"test_system": "Mus musculus", "experiment": "Toxicity in PS mouse allografted with mouse P388 cells assessed as survival at 0.9 ug/kg after 4 days", "assay_type": "organism-based", "settings": "in vivo, 0.0009 mg/kg, 96 h", "outline": "as §2"}, "[14]": {"test_system": "Mus musculus", "experiment": "Toxicity in PS mouse allografted with mouse P388 cells assessed as change in body weight at 1.8 ug/kg relative to control", "assay_type": "organism-based", "settings": "in vivo, 0.0018 mg/kg", "outline": "as §1"}, "[15]": {"test_system": "Mus musculus", "experiment": "Toxicity in PS mouse allografted with mouse P388 cells assessed as change in body weight at 6.2 ug/kg relative to control", "assay_type": "organism-based", "settings": "in vivo, 0.0062 mg/kg", "outline": "as §1"}, "[16]": {"test_system": "Mus musculus", "experiment": "Toxicity in PS mouse allografted with mouse P388 cells assessed as change in body weight at 3.1 ug/kg relative to control", "assay_type": "organism-based", "settings": "in vivo, 0.0031 mg/kg", "outline": "as §1"}, "[17]": {"test_system": "Mus musculus", "experiment": "Toxicity in PS mouse allografted with mouse P388 cells assessed as survival at 12.5 ug/kg after 4 days", "assay_type": "organism-based", "settings": "in vivo, 0.0125 mg/kg, 96 h", "outline": "as §2"}, "[18]": {"test_system": "Mus musculus", "experiment": "Toxicity in PS mouse allografted with mouse P388 cells assessed as change in body weight at 100 ug/kg relative to control", "assay_type": "organism-based", "settings": "in vivo, 0.1 mg/kg", "outline": "as §1"}, "[19]": {"test_system": "P388", "experiment": "Antitumor activity against mouse P388 cells allografted in PS mouse assessed as median survival time at 50 ug/kg relative to control", "assay_type": "functional", "outline": "as §3"}, "[20]": {"test_system": "Mus musculus", "experiment": "Toxicity in PS mouse allografted with mouse P388 cells assessed as change in body weight at 12.5 ug/kg relative to control", "assay_type": "organism-based", "settings": "in vivo, 0.0125 mg/kg", "outline": "as §1"}, "[21]": {"molecular_target": "Tubulin (Homo sapiens) (UniProt P68371+Q9H4B7+P0DPH7+P68366+Q13509+Q71U36+P04350+Q3ZCM7+P07437+P68363+Q9BQE3+Q6PEY2+Q13885+Q9BVA1+Q9BUF5)", "experiment": "Inhibition of brain tubulin polymerization (unknown origin) at 37 degC by spectrophotometry"}, "[22]": {"test_system": "Mus musculus", "experiment": "Toxicity in PS mouse allografted with mouse P388 cells assessed as survival at 3.1 ug/kg after 4 days", "assay_type": "organism-based", "settings": "in vivo, 0.0031 mg/kg, 96 h", "outline": "as §2"}, "[23]": {"test_system": "P388", "experiment": "Antitumor activity against mouse P388 cells allografted in PS mouse assessed as median survival time at 12.5 ug/kg relative to control", "assay_type": "functional", "outline": "as §3"}, "[24]": {"test_system": "P388", "experiment": "Antitumor activity against mouse P388 cells allografted in PS mouse assessed as median survival time at 1.8 ug/kg relative to control", "assay_type": "functional", "outline": "as §3"}, "[25]": {"test_system": "Mus musculus", "experiment": "Toxicity in PS mouse allografted with mouse P388 cells assessed as survival at 100 ug/kg after 4 days", "assay_type": "organism-based", "settings": "in vivo, 0.1 mg/kg, 96 h", "outline": "as §2"}, "[26]": {"test_system": "Mus musculus", "experiment": "Toxicity in PS mouse allografted with mouse P388 cells assessed as survival at 25 ug/kg after 4 days", "assay_type": "organism-based", "settings": "in vivo, 0.025 mg/kg, 96 h", "outline": "as §2"}, "[27]": {"test_system": "P388", "experiment": "Antitumor activity against mouse P388 cells allografted in PS mouse assessed as median survival time at 100 ug/kg relative to control", "assay_type": "functional", "outline": "as §3"}, "[28]": {"test_system": "Mus musculus", "experiment": "Toxicity in PS mouse allografted with mouse P388 cells assessed as change in body weight at 0.9 ug/kg relative to control", "assay_type": "organism-based", "settings": "in vivo, 0.0009 mg/kg", "outline": "as §1"}, "[29]": {"test_system": "Mus musculus", "experiment": "Toxicity in PS mouse allografted with mouse P388 cells assessed as survival at 50 ug/kg after 4 days", "assay_type": "organism-based", "settings": "in vivo, 0.05 mg/kg, 96 h", "outline": "as §2"}, "[30]": {"test_system": "P388", "experiment": "Antitumor activity against mouse P388 cells allografted in PS mouse assessed as median survival time at 200 ug/kg relative to control", "assay_type": "functional", "outline": "as §3"}},
  "note": "Active and inactive are the calls of the source.",
  "data": [
    {"smiles": "COc1cc2cc(c1Cl)N(C)C(=O)C[C@H](OC(=O)CBr)[C@]1(C)O[C@H]1[C@H](C)[C@@H]1C[C@@](O)(NC(=O)O1)[C@H](OC)/C=C/C=C(\\C)C2", "values": [
      {"measurement": "Activity", "setting": "[1]", "result": -0.3, "unit": "g"},
      {"measurement": "Activity", "setting": "[2]", "result": "Toxic"},
      {"measurement": "Activity", "setting": "[3]", "result": "Non-toxic"},
      {"measurement": "T/C", "setting": "[4]", "result": 146, "unit": "%"},
      {"measurement": "T/C", "setting": "[5]", "result": 130, "unit": "%"},
      {"measurement": "Activity", "setting": "[6]", "result": "Non-toxic"},
      {"measurement": "Activity", "setting": "[7]", "result": -2.5, "unit": "g"},
      {"measurement": "Activity", "setting": "[8]", "result": -0.5, "unit": "g"},
      {"measurement": "EC50", "setting": "[9]", "result": 0.44, "unit": "ng/mL"},
      {"measurement": "T/C", "setting": "[10]", "result": 129, "unit": "%"},
      {"measurement": "T/C", "setting": "[11]", "result": 162, "unit": "%"},
      {"measurement": "Activity", "setting": "[12]", "result": 1, "unit": "×10⁻⁸ mol/L"},
      {"measurement": "Activity", "setting": "[13]", "result": "Non-toxic"},
      {"measurement": "Activity", "setting": "[14]", "result": -0.6, "unit": "g"},
      {"measurement": "Activity", "setting": "[15]", "result": 0.2, "unit": "g"},
      {"measurement": "Activity", "setting": "[16]", "result": -0.2, "unit": "g"},
      {"measurement": "Activity", "setting": "[17]", "result": "Non-toxic"},
      {"measurement": "Activity", "setting": "[18]", "result": -1.3, "unit": "g"},
      {"measurement": "T/C", "setting": "[19]", "result": 189, "unit": "%"},
      {"measurement": "Activity", "setting": "[20]", "result": -0.3, "unit": "g"},
      {"measurement": "inhibition", "setting": "[21]", "result": "Active"},
      {"measurement": "Activity", "setting": "[22]", "result": "Non-toxic"},
      {"measurement": "T/C", "setting": "[23]", "result": 153, "unit": "%"},
      {"measurement": "T/C", "setting": "[24]", "result": 131, "unit": "%"},
      {"measurement": "Activity", "setting": "[25]", "result": "Non-toxic"},
      {"measurement": "Activity", "setting": "[26]", "result": "Non-toxic"},
      {"measurement": "T/C", "setting": "[27]", "result": 232, "unit": "%"},
      {"measurement": "Activity", "setting": "[28]", "result": -0.4, "unit": "g"},
      {"measurement": "Activity", "setting": "[29]", "result": "Non-toxic"},
      {"measurement": "T/C", "setting": "[30]", "result": "< 80", "unit": "%"}
    ]}
  ]
}
